Source: ChEMBL document CHEMBL4715843, “NO-releasing STAT3 inhibitors suppress BRAF-mutant melanoma growth” (Eur J Med Chem, 2020)
Each block holds one compound with its values, some of them ahead of it. The source made the active and inactive calls. The calls are words filed in the database; no cut-off is given here.

Columns and labels:
[1] = biological target: T1, Signal transducer and activator of transcription 3 (Homo sapiens, UniProt P40763); experiment: Inhibition of STAT3 phosphorylation at Y705 residues in human A-375 cells at 10 to 25 uM after 12 hrs by Western blotting analysis; type: cell-based; conditions: dose 10-25 µM
Procedure, shortened: (§1)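 Cells lysed in M-PER after 12 h drug exposure (overnight per text); 60 µg total protein run on 10% SDS-PAGE, transferred to PVDF, probed overnight at 4 °C with phospho-specific antibodies. Panel lines (U87-MG, MDA-MB-468, MIA PaCa-2, NCI-H157, A549) given 25 µM; A375 given 0, 5, 10, 25 µM. Actin and/or vinculin loading controls.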

CCRF-CEM = experiment: Anticancer activity against human CCRF-CEM cells assessed as cell growth inhibition at 10 uM measured after 48 hrs by SRB assay relative to control; type: functional; conditions: read-out: GI
Procedure, shortened: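 NCI 60-cell-line screen. Cells in RPMI with 5% FBS were plated at 5,000–40,000 cells/well by doubling time and preincubated 24 h at 37 °C. Compound was added at a single 10 µM for 48 h, then cells were fixed with cold TCA (10% final) and stained with 0.4% SRB. Absorbance at 515 nm gave percent growth versus untreated control and time-zero cells.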

[2] = biological target: T1, Signal transducer and activator of transcription 3; experiment: Inhibition of STAT3 phosphorylation at Y705 residues in human MIA PaCa-2 cells at 25 uM after 12 hrs by Western blotting analysis; type: cell-based; procedure, shortened: as §1
[3] = biological target: T1, Signal transducer and activator of transcription 3; experiment: Inhibition of STAT3 phosphorylation at Y705 residues in human A549 cells at 25 uM after 12 hrs by Western blotting analysis; type: cell-based; procedure, shortened: as §1
[4] = biological target: T1, Signal transducer and activator of transcription 3; experiment: Inhibition of STAT3 phosphorylation at Y705 residues in human A-375 cells at 5 to 10 uM after 12 hrs by Western blotting analysis; type: cell-based; conditions: dose 5-10 µM; procedure, shortened: as §1
[5] = biological target: T1, Signal transducer and activator of transcription 3; experiment: Inhibition of STAT3 phosphorylation at S727 residues in human MDA-MB-468 cells at 25 uM after 12 hrs by Western blotting analysis; type: cell-based; procedure, shortened: as §1
[6] = biological target: T1, Signal transducer and activator of transcription 3; experiment: Inhibition of STAT3 phosphorylation at S727 residues in human MIA PaCa-2 cells at 25 uM after 12 hrs by Western blotting analysis; type: cell-based; procedure, shortened: as §1
[7] = biological target: T1, Signal transducer and activator of transcription 3; experiment: Inhibition of STAT3 phosphorylation at S727 residues in human NCI-H157 cells at 25 uM after 12 hrs by Western blotting analysis; type: cell-based; procedure, shortened: as §1
[8] = biological target: T1, Signal transducer and activator of transcription 3; experiment: Inhibition of STAT3 phosphorylation at S727 residues in human A549 cells at 25 uM after 12 hrs by Western blotting analysis; type: cell-based; procedure, shortened: as §1
[9] = biological target: Tyrosine-protein kinase JAK2 (Homo sapiens) (UniProt O60674); experiment: Inhibition of JAK2 phosphorylation in human U-87 MG cells at 25 uM after 12 hrs by Western blotting analysis; type: cell-based; procedure, shortened: as §1
[10] = biological target: Tyrosine-protein kinase JAK2 (Homo sapiens) (UniProt O60674); experiment: Inhibition of JAK2 phosphorylation in human MDA-MB-468 cells at 25 uM after 12 hrs by Western blotting analysis; type: cell-based; procedure, shortened: as §1
[11] = biological target: Tyrosine-protein kinase JAK2 (Homo sapiens) (UniProt O60674); experiment: Inhibition of JAK2 phosphorylation in human MIA PaCa-2 cells at 25 uM after 12 hrs by Western blotting analysis; type: cell-based; procedure, shortened: as §1
[12] = biological target: Tyrosine-protein kinase JAK2 (Homo sapiens) (UniProt O60674); experiment: Inhibition of JAK2 phosphorylation in human A549 cells at 25 uM after 12 hrs by Western blotting analysis; type: cell-based; procedure, shortened: as §1
[13] = biological target: Proto-oncogene tyrosine-protein kinase Src (Homo sapiens) (UniProt P12931); experiment: Inhibition of SRC phosphorylation in human U-87 MG cells at 25 uM after 12 hrs by Western blotting analysis; type: cell-based; procedure, shortened: as §1
[14] = biological target: Proto-oncogene tyrosine-protein kinase Src (Homo sapiens) (UniProt P12931); experiment: Inhibition of SRC phosphorylation in human MDA-MB-468 cells at 25 uM after 12 hrs by Western blotting analysis; type: cell-based; procedure, shortened: as §1
[15] = biological target: Proto-oncogene tyrosine-protein kinase Src (Homo sapiens) (UniProt P12931); experiment: Inhibition of SRC phosphorylation in human MIA PaCa-2 cells at 25 uM after 12 hrs by Western blotting analysis; type: cell-based; procedure, shortened: as §1
[16] = biological target: Proto-oncogene tyrosine-protein kinase Src (Homo sapiens) (UniProt P12931); experiment: Inhibition of SRC phosphorylation in human A549 cells at 25 uM after 12 hrs by Western blotting analysis; type: cell-based; procedure, shortened: as §1
A-375 = experiment: Antiproliferative activity against human A-375 cells measured after 48 hrs by MTS assay; type: functional, cell-based
Procedure, shortened: (§2)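 Cells were exposed to a dose range of inhibitor for 48 h, and viability was read by MTS assay in triplicate. GI50 was taken as the concentration giving 50% growth inhibition, averaged from three independent experiments. A375 was cultured in RPMI-1640 with Glutamax. A549 and NCI-H157 were kept in RPMI-1640, and MIA PaCa-2 and U87-MG in DMEM.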

U-87 MG = experiment: Antiproliferative activity against human U-87 MG cells measured after 48 hrs by MTS assay; type: functional, cell-based; conditions: U-87MG ATCC; procedure, shortened: as §2
MDA-MB-468 = experiment: Antiproliferative activity against human MDA-MB-468 cells measured after 48 hrs by MTS assay; type: functional, cell-based
A549 = experiment: Antiproliferative activity against human A549 cells measured after 48 hrs by MTS assay; type: functional, cell-based; procedure, shortened: as §2
451Lu [17] = experiment: Antiproliferative activity against human 451Lu cells measured after 48 hrs by MTS assay; type: functional, cell-based
MEL1617 [18] = experiment: Antiproliferative activity against human MEL1617 cells measured after 48 hrs by MTS assay; type: functional, cell-based; procedure, shortened: as §2
[19] = biological target: T1, Signal transducer and activator of transcription 3; experiment: Inhibition of IL-6 induced STAT3 activation in human A-375 cells preincubated for overnight followed by IL-6 addition and measured after 30 mins by Western blot analysis; type: cell-based
Procedure, shortened: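 A375 cells were held overnight in serum-free medium with inhibitor doses, then stimulated in full medium with 25 ng/mL IL-6 for 30 min. Lysates were immunoblotted for STAT3 pY705/pS727 and Cyclin D1.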

MEL1617 [20] = experiment: Antiproliferative activity against human SB-590885-sensitive MEL1617 cells assessed as reduction in cell viability measured after 48 hrs by MTS assay; type: functional, cell-based
Procedure, shortened: (§3)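 Melanoma lines were grown in RPMI-1640 with Glutamax at 37 °C and 5% CO2. The resistant 451 Lu-R and MEL 1617-R sublines were maintained with 1 µM PLX4720. Cells were incubated with vehicle or inhibitor over a dose range, and viability was read by MTS assay in triplicate.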

MEL1617 [21] = experiment: Antiproliferative activity against human SB-590885-resistant MEL1617 cells assessed as reduction in cell viability measured after 48 hrs by MTS assay; type: functional, cell-based; procedure, shortened: as §3
451Lu [22] = experiment: Induction of apoptosis in human SB-590885-resistant 451Lu cells assessed as increase in cleaved PARP expression measured after 12 hrs by Western blot analysis; type: functional
Procedure, shortened: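 Sensitive and resistant 451 Lu cells were exposed to a dose range for 12 h before lysis. PARP, cleaved PARP and caspase-7 were detected by western blot against a vinculin loading control; repeated twice.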

Chain of Tyrosine-protein kinase JAK2 (Homo sapiens) (O60674 whole entry): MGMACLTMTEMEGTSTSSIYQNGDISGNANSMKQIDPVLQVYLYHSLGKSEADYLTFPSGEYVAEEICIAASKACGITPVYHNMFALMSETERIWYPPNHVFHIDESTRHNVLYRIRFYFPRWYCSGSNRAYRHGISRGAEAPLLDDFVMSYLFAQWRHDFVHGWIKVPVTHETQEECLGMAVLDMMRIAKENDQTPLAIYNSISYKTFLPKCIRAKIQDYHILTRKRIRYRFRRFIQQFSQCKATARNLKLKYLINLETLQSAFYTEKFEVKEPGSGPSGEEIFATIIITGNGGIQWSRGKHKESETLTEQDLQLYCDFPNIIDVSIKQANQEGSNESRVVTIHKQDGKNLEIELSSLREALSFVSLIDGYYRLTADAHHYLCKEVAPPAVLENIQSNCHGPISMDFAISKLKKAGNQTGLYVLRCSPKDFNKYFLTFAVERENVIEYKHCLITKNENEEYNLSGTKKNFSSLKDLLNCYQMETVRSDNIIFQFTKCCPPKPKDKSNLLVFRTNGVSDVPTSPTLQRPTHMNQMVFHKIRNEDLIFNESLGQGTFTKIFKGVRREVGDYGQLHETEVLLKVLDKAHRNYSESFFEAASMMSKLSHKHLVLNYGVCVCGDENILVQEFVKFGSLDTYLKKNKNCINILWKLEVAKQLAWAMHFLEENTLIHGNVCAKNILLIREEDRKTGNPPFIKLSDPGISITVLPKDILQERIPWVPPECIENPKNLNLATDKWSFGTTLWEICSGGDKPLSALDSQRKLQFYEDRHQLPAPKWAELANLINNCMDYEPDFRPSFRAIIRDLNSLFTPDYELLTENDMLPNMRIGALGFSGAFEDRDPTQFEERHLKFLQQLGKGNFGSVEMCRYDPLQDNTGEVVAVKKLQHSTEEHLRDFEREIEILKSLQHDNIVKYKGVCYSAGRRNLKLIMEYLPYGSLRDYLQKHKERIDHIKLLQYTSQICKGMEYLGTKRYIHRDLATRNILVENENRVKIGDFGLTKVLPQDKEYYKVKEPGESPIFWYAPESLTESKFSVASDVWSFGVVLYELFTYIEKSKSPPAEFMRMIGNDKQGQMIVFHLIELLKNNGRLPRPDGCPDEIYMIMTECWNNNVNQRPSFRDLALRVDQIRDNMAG
T1 sequence (P40763 whole entry): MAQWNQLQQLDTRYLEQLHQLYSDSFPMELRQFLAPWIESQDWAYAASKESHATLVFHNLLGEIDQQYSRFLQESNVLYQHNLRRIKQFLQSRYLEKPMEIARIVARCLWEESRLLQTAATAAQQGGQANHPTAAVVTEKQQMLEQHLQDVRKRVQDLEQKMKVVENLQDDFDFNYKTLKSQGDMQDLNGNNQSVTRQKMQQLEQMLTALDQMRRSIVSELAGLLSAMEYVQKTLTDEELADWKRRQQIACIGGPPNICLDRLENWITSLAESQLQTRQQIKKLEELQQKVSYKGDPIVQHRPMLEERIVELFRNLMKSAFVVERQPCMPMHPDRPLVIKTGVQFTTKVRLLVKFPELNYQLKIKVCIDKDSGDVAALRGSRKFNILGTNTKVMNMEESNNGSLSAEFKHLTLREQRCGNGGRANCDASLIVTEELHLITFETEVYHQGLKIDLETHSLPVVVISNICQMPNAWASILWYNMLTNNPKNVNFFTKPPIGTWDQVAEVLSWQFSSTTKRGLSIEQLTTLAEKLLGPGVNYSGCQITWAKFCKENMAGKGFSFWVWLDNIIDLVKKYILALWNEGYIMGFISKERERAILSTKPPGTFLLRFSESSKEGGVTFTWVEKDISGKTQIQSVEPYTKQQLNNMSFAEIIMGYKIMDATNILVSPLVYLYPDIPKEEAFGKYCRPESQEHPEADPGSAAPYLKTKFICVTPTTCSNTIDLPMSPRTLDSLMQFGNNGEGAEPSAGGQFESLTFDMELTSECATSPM
Chain of Proto-oncogene tyrosine-protein kinase Src (Homo sapiens) (P12931 2-536 limits assumed): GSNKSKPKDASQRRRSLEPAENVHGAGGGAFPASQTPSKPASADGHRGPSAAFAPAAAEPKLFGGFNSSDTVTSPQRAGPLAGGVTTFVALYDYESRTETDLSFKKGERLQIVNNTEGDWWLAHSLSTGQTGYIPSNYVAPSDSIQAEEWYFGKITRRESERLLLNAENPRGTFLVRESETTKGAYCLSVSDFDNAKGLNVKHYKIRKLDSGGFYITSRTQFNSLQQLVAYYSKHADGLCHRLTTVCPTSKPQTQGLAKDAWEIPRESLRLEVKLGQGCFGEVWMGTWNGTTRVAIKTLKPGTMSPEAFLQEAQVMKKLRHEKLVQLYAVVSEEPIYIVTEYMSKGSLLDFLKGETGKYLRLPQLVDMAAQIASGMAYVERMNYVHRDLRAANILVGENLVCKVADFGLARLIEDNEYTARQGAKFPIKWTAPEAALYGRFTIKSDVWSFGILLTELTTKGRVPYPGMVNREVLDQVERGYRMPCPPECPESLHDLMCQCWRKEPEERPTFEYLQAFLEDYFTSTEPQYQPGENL

inhibition [1]: Active
SMILES: C=CCn1c(SCC(=O)Nc2ccc(/C(C)=N\O)cc2)nnc1-c1cc(-c2ccc(Cl)cc2)nc2ccccc12

inhibition [2]: Active
inhibition [3]: Active
inhibition [4]: Active
inhibition [5]: Active
inhibition [6]: Active
inhibition [7]: Active
inhibition [8]: Active
inhibition [9]: inactive
inhibition [10]: inactive
inhibition [11]: inactive
inhibition [12]: inactive
inhibition [13]: inactive
inhibition [14]: inactive
inhibition [15]: inactive
inhibition [16]: inactive
inhibition [19]: Dose-dependent effect
SMILES: C=CCn1c(SCC(=O)Nc2ccc(/C(C)=N\O)cc2)nnc1-c1cc(-c2ccccc2)nc2ccccc12
inhibition of growth at 10 µM (CCRF-CEM): 76%
Activity (A-375): Active
Activity (U-87 MG): Active
Activity (MDA-MB-468): Active
Activity (A549): Active
Activity (451Lu [17]): Active
Activity (MEL1617 [18]): Active
Activity (MEL1617 [20]): Dose-dependent effect
Activity (MEL1617 [21]): Dose-dependent effect
Activity (451Lu [22]): Dose-dependent effect
